{
  "source": "ChEMBL document CHEMBL1134550",
  "about": "“Structure-activity studies of ground- and transition-state analogue inhibitors of cyclophilin” (J Med Chem, 2001)",
  "data": [
    {"target": "Peptidyl-prolyl cis-trans isomerase A (Homo sapiens, UniProt P62937)", "sequence (P62937 whole entry)": "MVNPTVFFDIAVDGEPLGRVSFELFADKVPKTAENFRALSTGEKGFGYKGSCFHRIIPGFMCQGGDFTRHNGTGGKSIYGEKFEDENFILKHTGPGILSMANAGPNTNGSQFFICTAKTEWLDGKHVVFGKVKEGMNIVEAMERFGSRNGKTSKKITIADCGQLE", "assay": "Binding affinity towards cyclophilin A by fluorescence", "procedure,_shortened": "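Recombinant human cyclophilin A, expressed in E. coli with IPTG induction and partially purified by ammonium sulfate fractionation and DEAE-Sepharose. Intrinsic Trp fluorescence enhancement measured at room temperature in 50 mM Tris-HCl pH 7.6, 0.1 M NaCl. Kd from nonlinear least-squares fit to a quadratic binding equation.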", "units": {"Kd": "µM"}, "values": [
      {"smiles": "COC(=O)[C@]12CCCN1C(=O)[C@](Cc1ccc3ccccc3c1)(NC(=O)OCc1ccccc1)CC2", "Kd": 4.7},
      {"smiles": "COC(=O)[C@]12CCCN1C[C@@H](NC(=O)OC(C)(C)C)CC2", "Kd": "> 200"},
      {"smiles": "COC(=O)[C@]12CCCN1C(=O)[C@](Cc1ccc3ccccc3c1)(NC(C)=O)CC2", "Kd": 1.5},
      {"smiles": "COC(=O)[C@]12CCCN1C(=O)[C@@H](NC(=O)OC(C)(C)C)CC2", "Kd": "> 200"},
      {"smiles": "COC(=O)[C@]12CCCN1C(=O)[C@](Cc1ccc3ccccc3c1)(NC(=O)OC(C)(C)C)CC2", "Kd": 17},
      {"smiles": "COC(=O)[C@]12CCCN1C(=O)[C@](Cc1ccccc1)(NC(=O)OCc1ccccc1)CC2", "Kd": 124},
      {"smiles": "COC(=O)[C@]12CCCN1C[C@H](NC(=O)OC(C)(C)C)CC2", "Kd": "> 200"},
      {"smiles": "COC(=O)[C@]12CCCN1C(=O)[C@H](NC(=O)OCc1ccccc1)CC2", "Kd": "> 200"},
      {"smiles": "COC(=O)[C@]12CCCN1C(=O)[C@H](NC(=O)OC(C)(C)C)CC2", "Kd": "> 200"},
      {"smiles": "COC(=O)[C@]12CCCN1C(=O)[C@](Cc1ccccc1)(NC(=O)OC(C)(C)C)CC2", "Kd": 140},
      {"smiles": "COC(=O)[C@]12CCCN1C[C@](Cc1ccc3ccccc3c1)(NC(=O)OC(C)(C)C)CC2", "Kd": 77}
    ]}
  ]
}
